This note sets out measurements from publication PMC11008256 (Cell reports. Physical science, 2024).

Where a name gives a salt, the structure may show the parent alone. Ends that are not written are not given here. Peptide text beside a SMILES is read from it.

Series [1] concerns K. pneumoniae NTUH K2044. Nature of the series: Antimicrobial activity, broth microdilution MIC. The conditions noted are these: LB used for MIC testing to determine dosage for skin model. The format is cell-based, Klebsiella pneumoniae. The gist of the method:
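Log-phase cells (an overnight LB culture diluted 1:100 in MHB at 37°C) seeded at 1 × 10^6 CFU mL-1 in LB for skin-model dosing, rather than the usual MHB. Peptide and polymyxin B control prepared in BSA buffer and tested at 0.0625–128 µmol L-1. Growth read as OD600; three independent replicates.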
In general terms: In broth dilution the organism is exposed to a series of concentrations in liquid medium.

Series [2] deals with K. pneumoniae NTUH K2044. Nature of the series: Skin abscess mouse model. The format is in vivo, female CD-1 mice. To be noted: single topical dose at MIC, monitored 4 days, n = 6.
The nature of series [3]: Peptide:polysaccharide aggregation assay. Also noted: species or system Klebsiella pneumoniae. To be noted: 100 μmol L^−1 peptide, 300 μg mL^−1 polysaccharide. The procedure, abridged:
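Polysaccharide hot-phenol-extracted from an overnight LB culture (60 min, 68°C; chloroform; ethanol precipitation) and quantified by uronic acid assay. Mixed with peptide in 10 mM potassium phosphate, then immediately spun 15,600 rpm for 15 min. Pellets resuspended in water, run on 4–8% bis-tris SDS-PAGE beside 2 µg purified polysaccharide, and Alcian blue-stained. Band density measured with the no-peptide control subtracted as background. Triplicate; ±SEM.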

The test system of series [4] is pre-formed biofilms of K. pneumoniae NTUH K2044. The series is described as follows: Biofilm eradication. The format is cell-based, Klebsiella pneumoniae. To be noted: 60 μmol L^−1, 24 h. The procedure, abridged:
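Overnight NTUH K2044 culture diluted to OD600 0.5 in TSB + 0.5% glucose. Biofilms grown 24 h at 37°C static in 35 mm dishes. Peptide diluted in BSA buffer (0.2% BSA, 0.01% acetic acid) plus MHB; untreated control received buffer plus MHB. Treatment 24 h at 37°C static. Dispersed cells and PBS-washed (×3), PBS-resuspended biofilm plated for CFU mL-1. ±SEM; one-way ANOVA with Dunnett versus untreated.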

For series [5], the system named is K. pneumoniae NTUH K2044 biofilm matrix polysaccharides. Nature of the series: Confocal microscopy imaging of biofilm polysaccharide matrix. The format is cell-based, Klebsiella pneumoniae.
The subject of the next series is Human red blood cells. Nature of the series: Hemolytic activity assay. To be noted: 1 to 128 μmol L^−1, 4 h room temperature, absorbance 405 nm. The format is cell-based.

With `CC[C@H](C)CCCCC(=O)N[C@@H](CCN)C(=O)N[C@H](C(=O)N[C@@H](CCN)C(=O)N[C@H]1CCNC(=O)[C@H]([C@@H](C)O)NC(=O)[C@H](CCN)NC(=O)[C@H](CCN)NC(=O)[C@H](CC(C)C)NC(=O)[C@@H](Cc2ccccc2)NC(=O)[C@H](CCN)NC1=O)[C@@H](C)O` [polymyxin B, polymyxin B sulfate, reference compound] (HELM PEPTIDE1{[CC[C@H](C)CCCCC(=O)[*:2]].[Dab].T.[Dab].[Dab].[Dab].[dF].L.[Dab].[Dab].T}$PEPTIDE1,PEPTIDE1,5:R3-11:R2$$$V2.0; N-terminus assumed; bridges inferred), the “MIC used as dose for skin model” value against K. pneumoniae NTUH K2044 [1] is 1 µM. Moreover, the “mouse weight changes, skin damage (proxy of toxicity)” value in the series with K. pneumoniae NTUH K2044 [2] is on record as “No variations in weight, damage to the skin tissue, or other harmful consequences”.

Take “PRPIPRPLPFPRPGPRPIPRPLPFPRPGPRPIPRP [Bac7 (24–59)]”: in series [3], the “aggregation with extracellular polysaccharides (in words)” value is listed as “highest aggregation potential”. Besides, in series [4], the “biofilm and dispersed CFU mL^−1” value was “did not significantly change”. Further, the “effect on biofilm polysaccharide matrix (confocal)” value is “drop in overall height (30 μm) and moderate change in the polysaccharide matrix” in series [5] (15 μmol L^−1, 24 h, concanavalin A Texas red stain); “polysaccharide matrix loss from the upper layers of the biofilm” in series [5] (60 μmol L^−1, 24 h).

Turning to “RRIRPRPPRLPRPRPRPLPFPRPGPRPIPRPLPFP [Bac7 (1–35)]”, the “MIC used as dose for skin model” value in the series with K. pneumoniae NTUH K2044 [1] is 2 µM. Also, in the series with Human red blood cells, the hemolysis entry is “limited ability to lyse red blood cells”. For the same molecule, the “mouse weight changes, skin damage (proxy of toxicity)” value in the series on K. pneumoniae NTUH K2044 [2] is given as “No variations in weight, damage to the skin tissue, or other harmful consequences”.
